Activity calls are given as the source filed them. The calls are words filed in the database; no cut-off is given here.
How the values were obtained:
[1] = system: Bovine viral diarrhea virus 1; experiment: Antiviral activity against BVDV in MDBK cells assessed as reduction of virus-induced cytopathic effect; format: functional, organism-based; details: Bovine viral diarrhea virus isolates and strains
Hepatitis C virus = experiment: Antiviral activity against HCV in Huh 5-2 cells assessed as […]; format: functional, organism-based, Hepacivirus hominis
How it was run: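 Huh 5-2 cells were seeded at 5×10³/well in complete DMEM with G418. After 24 h at 37 °C (5% CO₂), the medium was replaced with threefold serial compound dilutions in DMEM without G418 and incubated for 4 days. Values are means of 4–6 independent experiments.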

[2] = Selectivity index, ratio of CC50 for Huh 5-2 cells to EC50 for HCV; format: functional
[3] = (§1) Selectivity index, ratio of CC50 for MDBK cells to EC50 for BVDV; format: functional
[4] = Cytotoxicity against MDBK cells; format: cell-based, Bos taurus; details: cattle
How it was run: (§2)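 MDBK or Huh 5-2 cells seeded at 5 · 10³ cells/well in MEM-FCS; serial compound dilutions added 24 h later. Read-out OD490 nm, expressed as OD treated/OD untreated control.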

[5] = Cytotoxicity against Huh 5-2 cells; format: cell-based; details: human; how it was run: as §2
MDBK = experiment: as §1; format: functional

SMILES: Brc1ccc(Cn2ccc3nc(-c4ccc5ccccc5c4)nc-3c2)cc1
- EC50 [1]: 0.03 µM
- EC50 (Hepatitis C virus): 5.7 µM
- Ratio CC50/EC50 [2]: 2
- Ratio CC50/EC50 [3]: 259
- CC50 [4]: 7 µM
- CC50 [5]: 9.7 µM

SMILES: COc1cccc(-c2nc3ccn(Cc4ccc(Br)cc4)cc-3n2)c1
- EC50 [1]: 0.05 µM
- EC50 (Hepatitis C virus): 18 µM
- Ratio CC50/EC50 [2]: 2
- Ratio CC50/EC50 [3]: >660
- CC50 [4]: > 33 µM
- CC50 [5]: 28 µM

SMILES: Brc1ccc(Cn2ccc3nc(-c4cccc(Br)c4)nc-3c2)cc1
- EC50 [1]: 0.11 µM
- EC50 (Hepatitis C virus): > 113 µM
- Activity [2]: inactive
- Ratio CC50/EC50 [3]: >300
- CC50 [4]: > 33 µM
- CC50 [5]: > 113 µM

SMILES: Fc1ccccc1-c1nc2ccn(Cc3ccc(I)cc3)cc-2n1
- EC50 [1]: 0.07 µM
- EC50 (Hepatitis C virus): 0.79 µM
- Ratio CC50/EC50 [2]: 74
- Ratio CC50/EC50 [3]: >478
- CC50 [4]: > 33 µM
- CC50 [5]: 58 µM

SMILES: CCc1nc2ccn(Cc3ccc(Br)cc3)cc-2n1
- EC50 [1]: 0.38 µM
- EC50 (Hepatitis C virus): > 92 µM
- Activity [2]: inactive
- Ratio CC50/EC50 [3]: >87
- CC50 [4]: > 33 µM
- CC50 [5]: 92 µM

SMILES: Brc1ccc(Cn2ccc3nc(COc4ccccc4)nc-3c2)cc1
- EC50 [1]: > 8 µM
- EC50 (Hepatitis C virus): 25 µM
- Ratio CC50/EC50 [2]: 1.5
- CC50 [4]: > 33 µM
- CC50 [5]: 35 µM

SMILES: Brc1ccc(Cn2ccc3nc(-c4cccnc4)nc-3c2)cc1
- EC50 [1]: 0.16 µM
- EC50 (Hepatitis C virus): 109 µM
- Activity [2]: inactive
- Ratio CC50/EC50 [3]: >206
- CC50 [4]: > 33 µM
- CC50 [5]: 126 µM

SMILES: Brc1ccc(Cn2ccc3nc(-c4cc(Br)cc(Br)c4)nc-3c2)cc1
- EC50 [1]: > 33 µM
- EC50 (Hepatitis C virus): > 96 µM
- Activity [2]: inactive
- Activity (MDBK): inactive
- CC50 [4]: > 33 µM
- CC50 [5]: > 96 µM

SMILES: Brc1ccc(Cn2ccc3nc(-c4ccncc4)nc-3c2)cc1
- EC50 [1]: 0.47 µM
- EC50 (Hepatitis C virus): 14 µM
- Ratio CC50/EC50 [2]: 3
- Ratio CC50/EC50 [3]: >70
- CC50 [4]: > 33 µM
- CC50 [5]: 38 µM

SMILES: Brc1ccc(Cn2ccc3nc(Cc4ccccc4)nc-3c2)cc1
- EC50 [1]: > 33 µM
- EC50 (Hepatitis C virus): 79 µM
- Ratio CC50/EC50 [2]: >2
- Activity (MDBK): inactive
- CC50 [4]: > 33 µM
- CC50 [5]: > 132 µM

SMILES: Brc1ccc(Cn2ccc3nc(-c4cccc(I)c4)nc-3c2)cc1
- EC50 [1]: 0.07 µM
- EC50 (Hepatitis C virus): 5.7 µM
- Ratio CC50/EC50 [2]: 2
- Ratio CC50/EC50 [3]: >83
- CC50 [4]: > 33 µM
- CC50 [5]: 12 µM

SMILES: Cc1ccccc1-c1nc2ccn(Cc3ccc(Br)cc3)cc-2n1
- EC50 [1]: 0.061 µM
- EC50 (Hepatitis C virus): 24 µM
- Activity [2]: inactive
- Ratio CC50/EC50 [3]: >541
- CC50 [4]: > 33 µM
- CC50 [5]: 21 µM

SMILES: Cc1ccc(-c2nc3ccn(Cc4ccc(Br)cc4)cc-3n2)cc1
- EC50 [1]: 0.4 µM
- EC50 (Hepatitis C virus): 8.2 µM
- Ratio CC50/EC50 [2]: 2
- Ratio CC50/EC50 [3]: 53
- CC50 [4]: 21 µM
- CC50 [5]: 13 µM

SMILES: Clc1ccc(-c2nc3ccn(Cc4ccc(Br)cc4)cc-3n2)cc1
- EC50 [1]: 0.7 µM
- EC50 (Hepatitis C virus): 13 µM
- Activity [2]: inactive
- Ratio CC50/EC50 [3]: >47
- CC50 [4]: > 33 µM
- CC50 [5]: 17 µM

SMILES: Brc1ccc(Cn2ccc3nc(CCc4ccccc4)nc-3c2)cc1
- EC50 [1]: > 16 µM
- EC50 (Hepatitis C virus): 2.5 µM
- Ratio CC50/EC50 [2]: 3
- Activity (MDBK): inactive
- CC50 [4]: 16 µM
- CC50 [5]: 7.6 µM

SMILES: Brc1ccc(Cn2ccc3nc(/C=C/c4ccccc4)nc-3c2)cc1
- EC50 [1]: 0.16 µM
- EC50 (Hepatitis C virus): 1.7 µM
- Ratio CC50/EC50 [2]: >2
- Ratio CC50/EC50 [3]: 88
- CC50 [4]: 14 µM
- CC50 [5]: 2.5 µM

SMILES: Clc1ccccc1-c1nc2ccn(Cc3ccc(Br)cc3)cc-2n1
- EC50 [1]: 0.33 µM
- EC50 (Hepatitis C virus): 25 µM
- Ratio CC50/EC50 [2]: 2
- Ratio CC50/EC50 [3]: >100
- CC50 [4]: > 33 µM
- CC50 [5]: 43 µM

SMILES: Brc1ccc(Cn2ccc3nc(CSc4ccccc4)nc-3c2)cc1
- EC50 [1]: > 25 µM
- EC50 (Hepatitis C virus): 4.9 µM
- Ratio CC50/EC50 [2]: 2
- Activity (MDBK): inactive
- CC50 [4]: 25 µM
- CC50 [5]: 9.7 µM

SMILES: Fc1ccccc1-c1nc2ccn(Cc3ccc(Cl)cc3)cc-2n1
- EC50 [1]: 0.11 µM
- EC50 (Hepatitis C virus): 44 µM
- Ratio CC50/EC50 [2]: 1.5
- Ratio CC50/EC50 [3]: >300
- CC50 [4]: > 33 µM
- CC50 [5]: 68 µM

SMILES: Fc1ccc(-c2nc3ccn(Cc4ccc(Br)cc4)cc-3n2)cc1
- EC50 [1]: 0.17 µM
- EC50 (Hepatitis C virus): 31 µM
- Activity [2]: inactive
- Ratio CC50/EC50 [3]: >194
- CC50 [4]: > 33 µM
- CC50 [5]: 37 µM

SMILES: Brc1ccc(Cn2ccc3nc(CCCCc4ccccc4)nc-3c2)cc1
- EC50 [1]: > 5 µM
- EC50 (Hepatitis C virus): > 2.2 µM
- Activity [2]: inactive
- Activity (MDBK): inactive
- CC50 [4]: 5 µM
- CC50 [5]: 2.2 µM

SMILES: FC(F)(F)c1cccc(-c2nc3ccn(Cc4ccc(Br)cc4)cc-3n2)c1
- EC50 [1]: 0.5 µM
- EC50 (Hepatitis C virus): 23 µM
- Ratio CC50/EC50 [2]: >5
- Ratio CC50/EC50 [3]: >72
- CC50 [4]: > 33 µM
- CC50 [5]: > 116 µM

SMILES: Clc1cccc(-c2nc3ccn(Cc4ccc(Br)cc4)cc-3n2)c1
- EC50 [1]: 0.15 µM
- EC50 (Hepatitis C virus): 83 µM
- Ratio CC50/EC50 [2]: >2
- Ratio CC50/EC50 [3]: >220
- CC50 [4]: > 33 µM
- CC50 [5]: > 125 µM

SMILES: Brc1ccc(Cn2ccc3nc(-c4ccccn4)nc-3c2)cc1
- EC50 [1]: 0.1 µM
- EC50 (Hepatitis C virus): 0.35 µM
- Ratio CC50/EC50 [2]: 15
- Ratio CC50/EC50 [3]: 96
- CC50 [4]: 10 µM
- CC50 [5]: 5.2 µM

SMILES: Brc1ccc(Cn2ccc3nc(-c4ccccc4Br)nc-3c2)cc1
- EC50 [1]: 0.5 µM
- EC50 (Hepatitis C virus): 21 µM
- Ratio CC50/EC50 [2]: 2
- Ratio CC50/EC50 [3]: >66
- CC50 [4]: > 33 µM
- CC50 [5]: 36 µM

SMILES: Brc1ccc(Cn2ccc3nc(-c4ccccc4)nc-3c2)cc1
- EC50 (Hepatitis C virus): > 38 µM
- Activity [2]: inactive
- CC50 [5]: 38 µM

SMILES: Brc1ccc(Cn2ccc3nc(-c4cccc5ccccc45)nc-3c2)cc1
- EC50 [1]: 0.3 µM
- EC50 (Hepatitis C virus): 9.7 µM
- Activity [2]: inactive
- Ratio CC50/EC50 [3]: 77
- CC50 [4]: 23 µM
- CC50 [5]: 12 µM

SMILES: Fc1cccc(-c2nc3ccn(Cc4ccc(Br)cc4)cc-3n2)c1
- EC50 [1]: 0.04 µM
- EC50 (Hepatitis C virus): > 44 µM
- Activity [2]: inactive
- Ratio CC50/EC50 [3]: >825
- CC50 [4]: > 33 µM
- CC50 [5]: 44 µM

SMILES: Brc1ccc(Cn2ccc3nc(-c4ccc(Br)s4)nc-3c2)cc1
- EC50 [1]: 0.6 µM
- EC50 (Hepatitis C virus): > 18 µM
- Activity [2]: inactive
- Ratio CC50/EC50 [3]: >55
- CC50 [4]: > 33 µM
- CC50 [5]: 18 µM

SMILES: CN(C)c1cccc(-c2nc3ccn(Cc4ccc(Br)cc4)cc-3n2)c1
- EC50 [1]: 0.14 µM
- EC50 (Hepatitis C virus): > 79 µM
- Activity [2]: inactive
- Ratio CC50/EC50 [3]: 171
- CC50 [4]: 24 µM
- CC50 [5]: 79 µM

SMILES: Cc1cccc(-c2nc3ccn(Cc4ccc(Br)cc4)cc-3n2)c1
- EC50 [1]: 0.06 µM
- EC50 (Hepatitis C virus): > 11 µM
- Activity [2]: inactive
- Ratio CC50/EC50 [3]: 372
- CC50 [4]: 23 µM
- CC50 [5]: 11 µM

SMILES: Brc1ccc(Cn2ccc3nc(CCCc4ccccc4)nc-3c2)cc1
- EC50 [1]: 3 µM
- EC50 (Hepatitis C virus): 7.4 µM
- Ratio CC50/EC50 [2]: 2
- Ratio CC50/EC50 [3]: 8
- CC50 [4]: 22 µM
- CC50 [5]: 12 µM

SMILES: Brc1ccc(Cn2ccc3nc(-c4cccs4)nc-3c2)cc1
- EC50 [1]: 0.04 µM
- EC50 (Hepatitis C virus): > 35 µM
- Activity [2]: inactive
- Ratio CC50/EC50 [3]: >825
- CC50 [4]: > 33 µM
- CC50 [5]: 35 µM
